In ChEMBL document CHEMBL4680065, “Pharmacophore-based screening of diamidine small molecule inhibitors for protein arginine methyltransferases” (RSC Med Chem, 2021):

What was measured:
[1] = target: Protein arginine N-methyltransferase 3 (Homo sapiens, UniProt O60678); assay: Inhibition of recombinant human His-tagged PRMT3 expressed in Escherichia coli BL21 (DE3) using biotin-labeled SMD1 as substrate incubated for 10 mins in presence of [3H]-SAM cofactor by scintillation proximity assay
Procedure, shortened: (§1)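 The inhibitor was serially diluted and added to the enzyme, [3H]-SAM and substrate mixture, and methylated substrate was quantified by scintillation proximity assay. Reactions were held at initial rate, with yield under 10% and substrate near Km. PRMT3, PRMT8 and G9a were His-tagged human proteins, and PRMT7 was GST-tagged, all expressed in E. coli and affinity-purified.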

[2] = target: T1, Protein arginine N-methyltransferase 7 (Homo sapiens, UniProt Q9NVM4); assay: Inhibition of recombinant GST-tagged PRMT7 (unknown origin) expressed in Escherichia coli using biotin-labeled SMD1 as substrate incubated for 120 mins in presence of [3H]-SAM cofactor by scintillation proximity assay; procedure, shortened: as §1
T1 sequence (Q9NVM4 whole entry): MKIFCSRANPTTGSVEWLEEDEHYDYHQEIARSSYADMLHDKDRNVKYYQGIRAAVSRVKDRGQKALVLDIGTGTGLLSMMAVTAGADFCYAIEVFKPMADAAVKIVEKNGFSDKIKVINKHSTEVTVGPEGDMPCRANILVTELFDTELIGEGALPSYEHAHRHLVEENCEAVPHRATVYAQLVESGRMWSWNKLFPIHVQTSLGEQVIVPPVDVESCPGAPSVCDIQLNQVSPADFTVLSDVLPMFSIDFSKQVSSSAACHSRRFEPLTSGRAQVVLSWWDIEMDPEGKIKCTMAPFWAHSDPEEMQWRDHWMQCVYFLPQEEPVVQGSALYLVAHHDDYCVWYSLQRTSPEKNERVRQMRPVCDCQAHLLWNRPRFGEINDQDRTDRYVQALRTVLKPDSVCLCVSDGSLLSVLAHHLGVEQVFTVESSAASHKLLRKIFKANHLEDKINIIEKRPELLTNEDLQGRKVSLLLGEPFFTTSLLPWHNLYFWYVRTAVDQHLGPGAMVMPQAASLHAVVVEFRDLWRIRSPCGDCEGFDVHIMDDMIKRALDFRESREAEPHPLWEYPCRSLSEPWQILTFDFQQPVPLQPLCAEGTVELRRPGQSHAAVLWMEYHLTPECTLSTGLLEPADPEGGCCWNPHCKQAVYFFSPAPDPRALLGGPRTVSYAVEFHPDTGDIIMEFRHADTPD

[3] = target: T2, Histone-lysine N-methyltransferase EHMT2 (Homo sapiens, UniProt Q96KQ7); assay: Inhibition of recombinant His-tagged human G9a expressed in Escherichia coli BL21 (DE3) using biotin-labeled histone H3-20 peptide as substrate incubated for 30 mins in presence of [3H]-SAM cofactor by scintillation proximity assay; procedure, shortened: as §1
T2 sequence (Q96KQ7 whole entry): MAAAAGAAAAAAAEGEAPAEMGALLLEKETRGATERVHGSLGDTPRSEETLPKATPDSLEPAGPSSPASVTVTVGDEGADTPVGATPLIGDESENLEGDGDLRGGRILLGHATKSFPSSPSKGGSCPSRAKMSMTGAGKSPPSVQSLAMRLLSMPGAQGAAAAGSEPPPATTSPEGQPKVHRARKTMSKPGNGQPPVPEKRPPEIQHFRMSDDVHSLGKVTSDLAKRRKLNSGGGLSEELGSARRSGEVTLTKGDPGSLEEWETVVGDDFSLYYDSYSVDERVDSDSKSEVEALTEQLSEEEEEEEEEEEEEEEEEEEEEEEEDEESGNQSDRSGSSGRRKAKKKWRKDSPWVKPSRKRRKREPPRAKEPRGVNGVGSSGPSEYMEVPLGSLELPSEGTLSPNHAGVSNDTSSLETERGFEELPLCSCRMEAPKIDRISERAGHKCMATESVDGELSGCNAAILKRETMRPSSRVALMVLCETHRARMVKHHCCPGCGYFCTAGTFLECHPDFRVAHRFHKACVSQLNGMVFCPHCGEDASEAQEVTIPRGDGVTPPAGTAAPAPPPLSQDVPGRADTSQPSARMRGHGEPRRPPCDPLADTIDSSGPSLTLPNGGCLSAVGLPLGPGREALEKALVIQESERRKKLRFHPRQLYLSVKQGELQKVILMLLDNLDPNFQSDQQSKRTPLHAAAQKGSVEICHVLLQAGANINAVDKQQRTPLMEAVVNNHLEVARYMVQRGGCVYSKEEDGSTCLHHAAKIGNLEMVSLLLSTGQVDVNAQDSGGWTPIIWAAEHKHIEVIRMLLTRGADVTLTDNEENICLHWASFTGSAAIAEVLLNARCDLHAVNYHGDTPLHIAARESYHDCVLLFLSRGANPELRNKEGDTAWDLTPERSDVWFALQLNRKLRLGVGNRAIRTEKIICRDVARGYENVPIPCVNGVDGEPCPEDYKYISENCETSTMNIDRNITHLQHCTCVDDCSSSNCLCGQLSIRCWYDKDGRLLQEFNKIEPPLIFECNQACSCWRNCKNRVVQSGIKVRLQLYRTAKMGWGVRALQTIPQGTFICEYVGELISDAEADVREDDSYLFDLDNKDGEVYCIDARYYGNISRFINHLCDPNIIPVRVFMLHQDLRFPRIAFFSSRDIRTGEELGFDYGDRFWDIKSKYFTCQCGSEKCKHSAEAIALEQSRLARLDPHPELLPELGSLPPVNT

[4] = target: T3, Histone-lysine N-methyltransferase EHMT2 (Homo sapiens) (UniProt Q96KQ7); assay: Inhibition of recombinant His-tagged human G9a expressed in Escherichia coli BL21 (DE3) assessed as residual activity at 10 uM using biotin-labeled histone H3-20 peptide as substrate incubated for 30 mins in presence of [3H]-SAM cofactor by scintillation proximity assay relative to control
T3 sequence (whole entry): T2 sequence (Q96KQ7 whole entry)
Procedure, shortened: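 Single-point profiling used 10 μM inhibitor added to the enzyme, [3H]-SAM and substrate mixture. Methylated substrate was quantified by scintillation proximity assay. Reactions were held at initial rate, with yield under 10% and substrate near Km. Enzyme, [3H]-SAM and substrate final levels are given in the supplement.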

K562 = assay: Antiproliferative activity against human K562 cells assessed as inhibition of cell growth measured after 72 hrs by CellTiter-Glo assay; format: functional, cell-based; conditions: K562, 72 h
Procedure, shortened: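 Cells were cultured with the test agent, serially diluted, for 72 h. The control received the same amount of DMSO. Cell viability was then measured, and IC50 values were taken from sensitivity curves.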

Protein arginine N-methyltransferase 3, sequence (O60678 whole entry): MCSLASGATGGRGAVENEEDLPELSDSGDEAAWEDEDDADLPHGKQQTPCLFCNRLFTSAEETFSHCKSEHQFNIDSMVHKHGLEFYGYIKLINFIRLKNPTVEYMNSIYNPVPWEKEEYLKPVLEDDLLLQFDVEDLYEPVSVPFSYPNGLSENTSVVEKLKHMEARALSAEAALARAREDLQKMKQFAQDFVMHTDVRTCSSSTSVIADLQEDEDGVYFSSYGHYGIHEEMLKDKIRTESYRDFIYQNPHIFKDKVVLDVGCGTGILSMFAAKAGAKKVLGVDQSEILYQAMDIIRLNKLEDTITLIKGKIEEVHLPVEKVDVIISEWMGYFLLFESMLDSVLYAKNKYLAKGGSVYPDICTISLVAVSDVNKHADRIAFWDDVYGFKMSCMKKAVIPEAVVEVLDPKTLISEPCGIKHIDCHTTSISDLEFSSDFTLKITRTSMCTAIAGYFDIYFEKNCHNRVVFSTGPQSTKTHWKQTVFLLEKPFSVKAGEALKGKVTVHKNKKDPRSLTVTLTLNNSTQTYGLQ

Structure (SMILES): N=C(N)c1ccc(Nc2ccc(-c3cc4ccc(C(=N)N)cc4[nH]3)cc2)cc1
- IC50 [1]: 3.4 µM
- IC50 [2]: 23.6 µM
- IC50 [3]: 3.7 µM
- Activity [4]: 10.5%
- IC50 (K562): 1.08 µM
